ChEMBL document CHEMBL3407481, “Pyridine C-region analogs of 2-(3-fluoro-4-methylsulfonylaminophenyl)propanamides as potent TRPV1 antagonists” (Eur J Med Chem, 2015)
pIC50, pKi: −log10 of the molar value. Blank lines part the entries; values can stand above or below the molecule they belong to.

What was measured:
[1] = target: T1, Transient receptor potential cation channel subfamily V member 1 (Homo sapiens, UniProt Q8NER1); experiment: Antagonist activity at human TRPV1 expressed in CHO cells assessed as inhibition of capsaicin-induced activity by FLIPR assay; format: cell-based; conditions: for pKi: read-out: Ki
T1 sequence (Q8NER1 whole entry): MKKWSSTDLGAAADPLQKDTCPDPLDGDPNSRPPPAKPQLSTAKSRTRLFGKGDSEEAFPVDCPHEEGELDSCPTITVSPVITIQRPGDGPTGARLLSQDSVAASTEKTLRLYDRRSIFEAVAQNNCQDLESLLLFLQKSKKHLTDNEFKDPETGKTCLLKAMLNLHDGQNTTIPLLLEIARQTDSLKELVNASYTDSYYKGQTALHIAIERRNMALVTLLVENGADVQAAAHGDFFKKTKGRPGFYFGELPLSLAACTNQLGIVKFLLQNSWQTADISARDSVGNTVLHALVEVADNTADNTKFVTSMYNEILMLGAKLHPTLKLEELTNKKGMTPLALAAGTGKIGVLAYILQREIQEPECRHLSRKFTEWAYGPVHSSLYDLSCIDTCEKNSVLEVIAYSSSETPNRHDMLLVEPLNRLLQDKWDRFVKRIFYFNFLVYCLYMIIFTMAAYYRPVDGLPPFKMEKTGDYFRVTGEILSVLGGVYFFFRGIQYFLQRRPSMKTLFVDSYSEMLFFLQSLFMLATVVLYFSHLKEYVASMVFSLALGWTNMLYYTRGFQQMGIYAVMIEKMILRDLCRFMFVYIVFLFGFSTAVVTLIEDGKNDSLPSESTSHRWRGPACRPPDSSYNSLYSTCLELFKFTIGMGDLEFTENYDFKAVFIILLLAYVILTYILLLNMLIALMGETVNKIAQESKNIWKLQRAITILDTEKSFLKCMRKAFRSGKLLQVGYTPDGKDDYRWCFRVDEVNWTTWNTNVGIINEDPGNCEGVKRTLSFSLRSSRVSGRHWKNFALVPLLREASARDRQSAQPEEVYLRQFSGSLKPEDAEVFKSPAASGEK

[2] = target: T1, Transient receptor potential cation channel subfamily V member 1; experiment: Antagonist activity at human TRPV1 expressed in CHO cells assessed as inhibition of pH-induced activity by FLIPR assay; format: cell-based
[3] = target: T1, Transient receptor potential cation channel subfamily V member 1; experiment: Antagonist activity at human TRPV1 expressed in CHO cells assessed as inhibition of heat at 45 degC-induced activity by FLIPR assay; format: cell-based
[4] = target: T1, Transient receptor potential cation channel subfamily V member 1; experiment: Antagonist activity at human TRPV1 expressed in CHO cells assessed as inhibition of N-arachidonoyl dopamine-induced activity by FLIPR assay; format: cell-based
Mus musculus [5] = experiment: Inhibition in capsaicin-induced hypothermia in mouse at 0.3 mg/kg, po 15 min before capsaicin challenge measured 30 mins post capsaicin treatment; format: functional
Mus musculus [6] = experiment: Analgesic activity in mouse assessed as inhibition of formalin-induced response at 0.1 mg/kg, po; format: functional
Summary of the method: (§1)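 Formalin test in mice after oral dosing. Values are tabulated as MPE and described as % inhibition of the nociceptive response.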

Mus musculus [7] = experiment: Analgesic activity in mouse assessed as inhibition of formalin-induced response at 0.3 mg/kg, po; format: functional; summary of the method: as §1
Mus musculus [8] = experiment: Inhibition in capsaicin-induced hypothermia in mouse at 0.1 mg/kg, po 15 min before capsaicin challenge measured 30 mins post capsaicin treatment; format: functional
Mus musculus [9] = experiment: Inhibition in capsaicin-induced hypothermia in mouse at 1 mg/kg, po 15 min before capsaicin challenge measured 30 mins post capsaicin treatment; format: functional
Mus musculus [10] = experiment: Inhibition in capsaicin-induced hypothermia in mouse at 10 mg/kg, po 15 min before capsaicin challenge measured 30 mins post capsaicin treatment; format: functional
Mus musculus [11] = experiment: Inhibition in capsaicin-induced hypothermia in mouse compound dosed orally before capsaicin challenge measured 30 mins post capsaicin treatment; format: functional, organism-based
Mus musculus [12] = experiment: Analgesic activity in mouse assessed as inhibition of formalin-induced response at 1 mg/kg, po; format: functional; summary of the method: as §1

Compound: CC(C(=O)NCc1ccc(C2CC2)nc1N1CCCCC1)c1ccc(NS(C)(=O)=O)c(F)c1 (stereo not drawn)
pKi [1]: 8.96

Compound: CC(C(=O)NCc1ncc(C(F)(F)F)cc1N1CCCC1)c1ccc(NS(C)(=O)=O)c(F)c1 (stereo not drawn)
Ki ([1]; cho): Not Active

Compound: CC1CCN(c2nc(C3CC3)ccc2CNC(=O)C(C)c2ccc(NS(C)(=O)=O)c(F)c2)CC1 (stereo not drawn)
pKi [1]: 9.05

Compound: CC(C(=O)NCc1ncc(C(F)(F)F)cc1N1CCCCC1)c1ccc(NS(C)(=O)=O)c(F)c1 (stereo not drawn)
pKi [1]: 7.54

Compound: CC1CCN(c2nc(-c3ccc(F)cc3)ccc2CNC(=O)C(C)c2ccc(NS(C)(=O)=O)c(F)c2)CC1 (stereo not drawn)
pKi [1]: 7.23

Compound: CC(C(=O)NCc1ccc(C(F)(F)Cl)nc1N1CCCCCC1)c1ccc(NS(C)(=O)=O)c(F)c1 (stereo not drawn)
pKi [1]: 9.30

Compound: CC(C(=O)NCc1ccc(C(F)(F)Cl)nc1SC1CCCCC1)c1ccc(NS(C)(=O)=O)c(F)c1 (stereo not drawn)
pKi [1]: 8.52

Compound: CC1CCN(c2nc(C(F)(F)F)ccc2CNC(=O)C(C)c2ccc(NS(C)(=O)=O)c(F)c2)CC1 (stereo not drawn)
pIC50 [2]: 7.80
pKi [4]: 10.70

Now from value to molecule, other results behind:

pKi [1]: 9.52
pIC50 [2]: 8.08
pIC50 [3]: 8.15
pKi [4]: 10.70
Compound: CCCCOc1nc(C(F)(F)Cl)ccc1CNC(=O)C(C)c1ccc(NS(C)(=O)=O)c(F)c1 (stereo not drawn)
inhibition in vivo at 0.3 mg/kg (Mus musculus [5]): 43%
MPE (Mus musculus [6]): 56%
MPE (Mus musculus [7]): 73%

pKi [1]: 8.89
Compound: CC(C(=O)NCc1ccc(C(F)(F)Cl)nc1N1CCCCC1)c1ccc(NS(C)(=O)=O)c(F)c1 (stereo not drawn)

pKi [1]: 9.00
Compound: CC1CC(C)CN(c2nc(C(F)(F)Cl)ccc2CNC(=O)C(C)c2ccc(NS(C)(=O)=O)c(F)c2)C1 (mixture of isomers)

pIC50 [3]: 7.71
pKi [4]: 10.40
Compound: CC(C(=O)NCc1ccc(C(F)(F)Cl)nc1OC1CCCC1)c1ccc(NS(C)(=O)=O)c(F)c1 (stereo not drawn)
inhibition in vivo at 0.1 mg/kg (Mus musculus [8]): 23%
inhibition in vivo at 0.3 mg/kg (Mus musculus [5]): 41%
inhibition in vivo at 1 mg/kg (Mus musculus [9]): 60%
inhibition in vivo at 10 mg/kg (Mus musculus [10]): 92%
inhibition (Mus musculus [11]): Dose-dependent effect
MPE (Mus musculus [7]): 29%
MPE (Mus musculus [12]): 15%

pKi [1]: 7.00
Compound: CCCCCCOc1nc(C(F)(F)F)cc(C)c1CNC(=O)C(C)c1ccc(NS(C)(=O)=O)c(F)c1 (stereo not drawn)
